Reference: the EternaBench riboswitch data

Tested on: MS2 coat protein
Assay: apparent Kd, MS2 coat protein; higher = weaker binding; RNA-MaP array; FMN 200 µM where present
Procedure, shortened: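 Stalled E. coli RNA polymerase transcribed the designs on Illumina sequencing-chip clusters. SNAP-549-labelled MS2 coat protein was titrated from 0.7 or 1.5 nM, doubling to 3 µM, without and then with constant ligand, in 100 mM Tris-HCl pH 7.5, 80 mM KCl, 4 mM MgCl2, BSA, DTT, yeast tRNA and Tween-20. Per-cluster binding curves were fitted to green signal normalised to red-channel RNA signal and control-cluster median Fmax. The apparent Kd is the median of the filtered fits.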

[1] = designed as: OFF switch for flavin mononucleotide, no ligand
[2] = ligand present: flavin mononucleotide, designed as: OFF switch for flavin mononucleotide
[3] = designed as: ON switch for flavin mononucleotide, no ligand
[4] = ligand present: flavin mononucleotide, designed as: ON switch for flavin mononucleotide

Sequence | apparent Kd [1] | apparent Kd [2] | apparent Kd [3] | apparent Kd [4]
UUCCUCGUUGUGAGGAUAUCGUAUUCUUUUUGUUACGAGAAGGCACAUGAGGAUCACCCAUGUUUCUUGAUGUU | 19.5 nM | 68.8 nM |  | 
UUCCUCUUAACAUGAGGAUCACCCAUGUAUUAUUUGGUAAUUGAGGAUAUAUUUUUAAUGUUUAUAUAGAAGGCAAAUACAGUU | 45.7 nM | 49.3 nM |  | 
UUCGCUAAGGUGUAGCGAGACUUGCAAGAAGGGUGAAGAACAUGAGGAUCACCCAUGUAAGCCUUACAGGAUAUUGCUUGACGA |  |  | 106 nM | 36.4 nM
UUCGGCGCAGGAUAUACAGUUCUGUGUUGAAUCGGCGCGGGACAUGAGGAUCACCCAUGUAGAAGGGUGUUGAA | 1160 nM | 578 nM |  | 
UUCGUGCAGCUUUGUUGUACGCGUACAUGAGGAUCACCCAUGUAGGAUAUGGUACGCUUUGCGUGCUAGAAGGAUAUGGAGAGG | 13.2 nM | 15.4 nM |  | 
UUCGUGCAGUUUUGCUGUACGCGUACAUGAGGAUCACCCAUGUAGGAUAUGGUAGGCUUUGCUUACUAGAAGGAUAGUGUGAUC | 163 nM | 33.8 nM |  | 
UUCGUGUGACAGAAGGGUCUUUCAGGCUGGGAGGCAGGAUAUGUGACAUGAGGAUCACCCAUGUUGGUAUCGUCUGUGUGUACG | 6.7 nM | 14.6 nM |  | 
UUGAGGUGCAAGAAGGAUCACAUGAGGAUCACCCAUGUCAUGUGAAGUCUCGAGAUUUUAUAUGGAUAGGAUAUUGCACCGAAC |  |  | 263 nM | 41.2 nM
UUGCCACAUGAGGAUCACCCAUGUGAGGAUAUGGCCUGUUUGGCGUGUGCUGGCUCUGUCAGAAGGCGCGUGGG | 31.8 nM | 37.5 nM |  | 
UUGCCUCAGAACAUGAGGAUCACCCAUGUGCUGCGGGCAACGUAGGAUAUGAUGGUGUGACACCAUCAGAAGGAUGAUGGUACC |  |  | 5.97 nM | 5.81 nM
UUGCCUCAGAACAUGAGGAUCACCCAUGUGCUGUGGGCAACAUAGGAUAUGAUGGUAUUAUACCGUCAGAAGGAUGAUGGUACU |  |  | 5.34 nM | 5.06 nM
UUGGACAGCUAGAGCUGCUAAGUACAUGAGGAUCACCCAUGUCAGGAUAUCCUUCCGCAAUGCGAGGAGAAGGGACAGGGUCCC | 75.4 nM | 179 nM |  | 
UUGGACGUCGUAGGAUAUGUAGGAUAUUCCUACAUGAGGAUCACCCAUGUUGACACGGAAGAAGGACAGAAGGACGAUGUCCAU |  |  | 11.6 nM | 4.23 nM
UUGGACGUCGUAGGAUAUGUAGGAUAUUCCUACAUGAGGAUCACCCAUGUUGACAUCGAAGAAGGACAGAAGGACGAUGUCCAU |  |  | 88 nM | 5.29 nM
UUGGACGUCGUAGGAUAUGUAGGAUAUUCCUACAUGAGGAUCACCCAUGUUGACAUGGAACAAGGACAGAAGGACGAUGUCCAU |  |  | 493 nM | 17.4 nM
UUGGACGUCGUAGGAUAUGUAGGAUAUUCCUACAUGAGGAUCACCCAUGUUGACAUGGAAGAAAGACAGAAGGACGAUGUCCAU |  |  | 325 nM | 8.48 nM
UUGGACGUCGUAGGAUAUGUAGGAUAUUCCUACAUGAGGAUCACCCAUGUUGACAUGGAAGAAGGAGAGAAGGACGAUGUCCAU |  |  | 308 nM | 354 nM
UUGGACGUCGUAGGAUAUGUAGGAUAUUCCUACAUGAGGAUCACCCAUGUUGACAUGGAAGAAGGCCAGAAGGACGAUGUCCAU |  |  | 930 nM | 100 nM
UUGGACGUCGUAGGAUAUGUAGGAUAUUCCUACAUGAGGAUCACCCAUGUUGACAUGGAAGACGGACAGAAGGACGAUGUCCAU |  |  | 490 nM | 12.8 nM
UUGGACGUCGUAGGAUAUGUAGGAUAUUCCUACAUGAGGAUCACCCAUGUUGACAUUGAAGAAGGACAGAAGGACGAUGUCCAU |  |  | 87.7 nM | 5.02 nM
UUGGACGUCGUAGGAUAUGUAGGAUAUUCCUACAUGAGGAUCACCCAUGUUUACAUGGAAGAAGGACAGAAGGACGAUGUCCAU |  |  | 1320 nM | 14.5 nM
UUGGACGUCGUAGGAUAUGUAGGAUAUUCGUACAUGAGGAUCACCCAUGUUGACAUGGAAGAAGGACAGAAGGACGAUGUCCAU |  |  | 12.2 nM | 4.55 nM
UUGGACGUCGUAGGAUAUGUAGGAUUUUCCUACAUGAGGAUCACCCAUGUUGAAAUGGAAGAAGGACAGAAGGACGAUGUCCAU |  |  | 139 nM | 16.2 nM
UUGGACGUCGUAGGAUAUGUAGGCUAUUCCUACAUGAGGAUCACCCAUGUUGACAUGGAAGAAGGACAGAAGGACGAUGUCCAU |  |  | 30.4 nM | 3.85 nM
UUGGACGUCGUAGGAUAUGUCGGAUAUUCCUACAUGAGGAUCACCCAUGUUGACAUGGAAGAAGGACAGAAGGACGAUGUCCAU |  |  | 4.52 nM | 3.87 nM
UUGGACGUCGUGGGAUAUGUAGGAUAUUCCUACAUGAGGAUCACCCAUGUUGACAUGGAAGAAGGACAGAAGGACGAUGUCCAU |  |  | 152 nM | 5.55 nM
UUGGCGACGUAGAAGGGUGACAUGAGGAUCACCCAUGUGCCGAUAUUUCUCGAGAUAUGUCGGCCACAGGAUAUACGUGCCAUC |  |  | 59.3 nM | 31.9 nM

Sequence | apparent Kd [1] | apparent Kd [2] | apparent Kd [3] | apparent Kd [4]
UUGGGAUGCAAGAAGGGUGACAUGAGGAUCACCCAUGUGUUGUGAAUUCUCGAGAUUUUAUGACCAUAGGAUAUUGCACCGAAC |  |  | 28.5 nM | 12.2 nM
UUGGUACAAGGAUAUACAUGAGGAUCACCCAUGUUUGGCAUCGCGCGUAUCUCUUCAGGUAGAAGGUGUGUUGA | 22.3 nM | 26.5 nM |  | 
UUGGUCAGUCAGAAGGCUACAUUACAUGAGGAUCACCCAUGUCAAAAGUAGAGGAUAUGAAGUUCGCCAUGGUAAGAGCCUGUC |  |  | 34.7 nM | 6.26 nM
UUGGUUCUCGUAGGAUAUGUAGGAUAUGCCUACAUGAGGAUCACCCAUGUUCGCAUGGCAGAAGGACAGAAGGACGAUCACCAU |  |  | 378 nM | 17.3 nM
UUGGUUGUCGUAGGAUAUGUAGGAUAUUCCUACAUGAGGAUCACCCAUGUUCGCAUGGAAGAAGGACAGAAGGACGAUGACCAU |  |  | 1290 nM | 23.7 nM
UUGUUAGCAGGAUAUAUCCACGACCACAUGAGGAUCACCCAUGUGGCCGCUUGAGGUUGUAUAGAAGGGCUUUGUU | 13.8 nM | 14.3 nM |  | 
UUGUUAUAUGUAGGAUAUGCAUAUUAUUAUUAUGCAGAAGGACAUGAGGAUCACCCAUGUAUGUUGUUGUUAUAUAUUAUAUAU | 24.8 nM | 27.8 nM |  | 
UUGUUAUAUGUAGGAUAUGCAUAUUAUUAUUAUGCAGAAGGACAUGAGGAUCACCCAUGUGUAUUGUUAUUAUAUAUUAUAUAU | 22.3 nM | 29.5 nM |  | 
UUGUUAUAUGUAGGAUAUGCGUAUUAUUAUUAUGCAGAAGGACAUGAGGAUCACCCAUGUAUGUUGUUGUUAUAUAUUAUAUAU | 22.9 nM | 26.2 nM |  | 
UUGUUGUAUGUAGGAUAUGCAUAUUAUUAUUAUGCAGAAGGACAUGAGGAUCACCCAUGUAUGUUAUUAUUAUAUGUUAUGUGU | 39.9 nM | 63.1 nM |  | 
UUGUUGUAUGUAGGAUAUGCGUAUUAUUAUUAUGCAGAAGGACAUGAGGAUCACCCAUGUAUAUUAUUAUUAUAUAUUAUAUAU | 26.9 nM | 56.1 nM |  | 
UUUAAUUAGUAAGGAUAUACUAGUGAUUAGCUUGUAGAAGGUACAGUCUUAUGUAUAACAAAUUAACAUGAGGAUCACCCAUGU |  |  | 10.6 nM | 7.99 nM
UUUAUAAAUUAGAAGGCGAGAUGAAUUACAAUAGACAUGAGGAUCACCCAUGUGUACCCAUGUUUUGAGGAUAUAGUCAUAUAU |  |  | 743 nM | 585 nM
UUUAUAUUCAGAGGAUAUUAAAGUAGUAUAACAUAAGAAGGCUGUUUGUUUUGUAAAGUAAUUCUACAUGAGGAUCACCCAUGU |  |  | 20.9 nM | 17 nM
UUUCAGUUCACAUGAGGAUCACCCAUGUCGGUUCGCCCGGACAGAAGGCACCCAUGACAAUGCGGUGAGGAUAUGUCAACAAGG |  |  | 143 nM | 19.1 nM
UUUCCUGGAGGAUAUACAUGAGGAUCACCCAUGUGGUUCGGAUUAAGCGGCUUACGCGGUAGAAGGUUAGACUU | 108 nM | 85.1 nM |  | 
UUUCGGAGCAGAGGAUAUUACAUGAGGAUCACCCAUGUAUGAACCAAUAGCUGGAAACAGCAAUGUAAGAAGGCUGCUCCGACA | 11.2 nM | 182 nM |  | 
UUUCGUCUCGAGAAGGUCUAUCGACAUGAGGAUCACCCAUGUUGCCAUGGAAGGAUAUCGAAGGCAGCACGGGAAAUAGUCCGG |  |  | 78.3 nM | 14 nM
UUUGCAACAUGAGGAUCACCCAUGUAGGAUAUCGCUAUUGUAAUCAUGAAACAUGAUUACAAUAGCGAGAAGGACAUAUGUCCC | 7.56 nM | 8.59 nM |  | 
UUUGCAUUCCGAGGAUAUUCAUUUAAUGACUUCACAUGAGGAUCACCCAUGUGGCGAUAGCCUAGGGAGAAGGCGGUUUGCUUU |  |  | 24.4 nM | 19.6 nM
UUUGGGUGAGGAUAUCAGUCUGGAUCAGACUAGAUCCUGACUGAGAAGGCACAUGAGGAUCACCCAUGUGAGUU | 294 nM | 320 nM |  | 
UUUGGGUGGCUGGAGGAUAUCCUGGUUGUUACAUGAGGAUCACCCAUGUGCCGCGCGGUGCGCUGGGAGAAGGCUGGCGGCCGUU |  |  | 130 nM | 27.6 nM
UUUGGGUGGCUGGAGGAUAUCCUGGUUGUUACAUGAGGAUCACCCAUGUGCCGCGCGGUUCGCGAGGAGAAGGCUGGCGGCCGUU |  |  | 147 nM | 33.6 nM
UUUGGGUGGCUGGAGGAUAUUCUAGUGGUUACAUGAGGAUCACCCAUGUGUCGCGCGGUACGCGAGGAGAAGGCUGGCGGCCGUU |  |  | 135 nM | 35.1 nM
UUUGGGUGGCUGGAGGAUAUUCUUGUGGUUACAUGAGGAUCACCCAUGUGUCGCGCGGUGCGCGAGGAGAAGGCUGGCGGCCGUU |  |  | 411 nM | 128 nM
UUUGUGUAAGGAUAUCACUACCGGGUCCGGACGCCCGCAGAUGAGAAGGUACAUGAGGAUCACCCAUGUCCCUA | 19.7 nM | 26.4 nM |  | 
UUUGUUGUUGUGAGGAUAUCGUUGUUAUUUUGAAACGAGAAGGCACAUGAGGAUCACCCAUGUUUGUUGAUGGU | 43.9 nM | 122 nM |  | 
